Assay results published in ChEMBL document CHEMBL1153789, “The methoxylated flavones eupatorin and cirsiliol induce CYP1 enzyme expression in MCF7 cells” (J Nat Prod, 2009).
Active and inactive are the calls of the source. No cut-off for these calls is given here.

Columns and labels:
Format in all cases: functional, cell-based
[1] = test system: MCF7; experiment: Induction of CYP1A1 expression in human MCF7 cells after 24 hrs by 7-ethoxyresorufin-O-deethelase assay
In short: (§1)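 EROD (7-ethoxyresorufin-O-deethylase) activity in MCF7 cells after 24 h exposure to 0.31, 0.625, 1.25, 2.5 µM flavone; 10 nM TCDD positive control, 0.1% DMSO negative control; three replicates. Read-out reflects mainly CYP1A1, with possible CYP1B1 contribution.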

[2] = test system: MCF7; experiment: Induction of CYP1A1 expression in human MCF7 cells at 5 uM after 24 hrs by RT PCR
In short: (§2)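 MCF7 cells treated 24 h (0, 1.25, 2.5, 5 µM; 10 nM TCDD reference); RT-PCR for CYP1A1, CYP1B1 and β-actin, primers per Döhr et al.; band intensities normalized to β-actin, semiquantitative; gels representative of three individual experiments.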

[3] = test system: MCF7; experiment: Induction of CYP1B1 expression in human MCF7 cells at 5 uM after 24 hrs by RT PCR; in short: as §2
[4] = test system: MCF7; experiment: Antiproliferative activity in human MCF7 cells after 96 hrs by MTT assay; conditions: MCF7, 96 h
[5] = test system: MCF7; experiment: Antiproliferative activity in human MCF7 cells after 96 hrs by MTT assay in presence of acacetin
[6] = test system: MCF7; experiment: Induction of CYP1B1 expression in human MCF7 cells after 24 hrs by 7-ethoxyresorufin-O-deethelase assay; in short: as §1
[7] = test system: MCF7; experiment: Induction of CYP1B1 expression in human MCF7 cells at 10 nM after 24 hrs by 7-ethoxyresorufin-O-deethelase assay
In short: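 MCF7 cells were exposed for 24 h to 0.31, 0.625, 1.25 or 2.5 µM flavone, with 10 nM TCDD as positive control and 0.1% DMSO as negative control. CYP1 activity was read by 7-ethoxyresorufin-O-deethylation (EROD), which is mainly CYP1A1-selective, though CYP1B1 may contribute. The time course used 2.5 µM. Three replicates.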

[8] = test system: MCF7; experiment: Induction of CYP1A1 expression in human MCF7 cells at 0.5 uM to 10 uM after 24 hrs by RT PCR and DNA electrophoresis
[9] = test system: MCF7; experiment: Antiproliferative activity in human MCF7 cells at 1.5 uM after 96 hrs by MTT assay
[10] = test system: MCF7; experiment: Induction of CYP1A1 expression in human MCF7 cells at 2.5 uM after 24 hrs by RT PCR; in short: as §2
[11] = test system: MCF7; experiment: Induction of CYP1B1 expression in human MCF7 cells at 1.25 uM after 24 hrs by RT PCR; in short: as §2

COc1ccc(-c2cc(=O)c3c(O)c(OC)c(OC)cc3o2)cc1O [EUPATORIN]
Activity [1]: Dose-dependent effect | Activity [2]: Active | Activity [3]: Active | IC50 [4]: 7 µM | Activity [5]: inactive | Activity [6]: Dose-dependent effect

Clc1cc2c(cc1Cl)Oc1cc(Cl)c(Cl)cc1O2
Activity [7]: Active

O=c1c(O)c(-c2ccc(O)cc2)oc2cc(O)cc(O)c12
Activity [8]: inactive

O=c1c(O)c(-c2ccc(O)c(O)c2)oc2cc(O)cc(O)c12
Activity [8]: Active

COc1ccc(-c2cc(=O)c3c(O)cc(O)cc3o2)cc1
Activity [9]: inactive

COc1cc2oc(-c3ccc(O)c(O)c3)cc(=O)c2c(O)c1OC [CIRSILIOL]
Activity [10]: Active | Activity [11]: Active | Activity [2]: inactive | Activity [3]: Active | IC25 [4]: 0.5 µM | IC50 [4]: 8 µM | IC25 ([5]; MCF7, 96 h): 5 µM | IC50 ([5]; MCF7, 96 h): 15 µM
